Experimental data published in ChEMBL document CHEMBL4364245 (Eur J Med Chem, 2019).

Experiments:
Influenza A virus [1] = assay: Antiviral activity against Influenza A virus (A/goose/Guangdong/SH7/2013(H5N1)) infected in CEF cells assessed as reduction in virus-induced cytopathic effect incubated for 48 hrs by CCK-8 assay; format: functional, organism-based
[2] = molecular target: Neuraminidase (Influenza A virus (A/Memphis/1/1971(H3N2)), UniProt P03471); assay: Inhibition of influenza A virus (A/Chicken/Hebei/LZF/2014(H5N2)) Neuraminidase N2 in using 4-MUNANA as substrate preincubated for 10 mins followed by substrate addition and measured after 40 mins by fluorescence based assay
Neuraminidase (Influenza A virus (A/Memphis/1/1971(H3N2)), UniProt P03471), sequence (P03471 whole entry): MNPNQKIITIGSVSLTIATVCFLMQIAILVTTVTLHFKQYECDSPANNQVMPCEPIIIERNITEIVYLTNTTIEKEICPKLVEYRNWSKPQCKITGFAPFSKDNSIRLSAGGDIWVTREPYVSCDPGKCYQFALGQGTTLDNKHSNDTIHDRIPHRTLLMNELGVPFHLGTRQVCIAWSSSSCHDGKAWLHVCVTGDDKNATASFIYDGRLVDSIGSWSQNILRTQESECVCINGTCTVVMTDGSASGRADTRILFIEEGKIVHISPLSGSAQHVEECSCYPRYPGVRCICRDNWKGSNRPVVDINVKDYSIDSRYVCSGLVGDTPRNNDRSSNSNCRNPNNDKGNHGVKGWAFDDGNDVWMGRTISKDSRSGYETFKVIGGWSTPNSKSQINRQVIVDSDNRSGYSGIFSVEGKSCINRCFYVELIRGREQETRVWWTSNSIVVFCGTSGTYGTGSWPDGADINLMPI

[3] = Inhibition of influenza B virus (B/PHUKET/3073/2013)) Neuraminidase in using 4-MUNANA as substrate preincubated for 10 mins followed by substrate addition and measured after 40 mins by fluorescence based assay
How it was run: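 Influenza B/PHUKET/3073/2013 NA, in MES buffer at pH 6.5 with CaCl₂, was preincubated with inhibitor for 10 min at 37°C. MUNANA substrate was added for 40 min at 37°C, and the reaction was stopped with 0.2 M glycine-NaOH at pH 10.2. Fluorescence was read at ex 365 / em 455 nm minus substrate blanks. IC50 was taken from % inhibition curves, mean ± SD of three experiments.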

[4] = Cytotoxicity against chicken CEF cells assessed as reduction in cell viability incubated for 48 hrs by CCK8 assay; format: cell-based, Gallus gallus
How it was run: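 Mock-infected chicken embryo fibroblasts received 2-fold serial dilutions of compound in DMEM with 1% FBS for 48 h at 37°C under 5% CO₂. Viability was read by CCK-8 (90 min, A450).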

Influenza A virus [5] = assay: Antiviral activity against Influenza A virus (A/Chicken/Hebei/LZF/2014(H5N2)) infected in CEF cells assessed as reduction in virus-induced cytopathic effect incubated for 48 hrs by CCK-8 assay; format: functional, organism-based

Compound | EC50 (Influenza A virus [1]) | IC50 [2] | IC50 [3] | CC50 at 48 h [4] | EC50 (Influenza A virus [5])
CCC(CC)O[C@@H]1C=C(C(=O)O)C[C@H](NCc2ccc(SC)cc2)[C@H]1NC(C)=O | 0.66 µM | 8.34 µM | 7.97 µM | > 200 µM | 0.48 µM
CCC(CC)O[C@@H]1C=C(C(=O)NCc2ccc(Cl)cc2)C[C@H](NCc2ccc(N3CCCC3)cc2)[C@H]1NC(C)=O | > 100 µM | 0.94 µM |  | 77.1 µM | > 100 µM
CCC(CC)O[C@@H]1C=C(C(=O)NCc2ccc(Cl)cc2)C[C@H](NCc2ccc(SC)cc2)[C@H]1NC(C)=O |  |  | > 100 µM |  | 
CCC(CC)O[C@@H]1C=C(C(=O)N[C@@H](C(=O)O)C(C)C)C[C@H](NCc2ccc(SC)cc2)[C@H]1NC(C)=O | > 100 µM |  | > 100 µM | > 200 µM | 26.6 µM
CCC(CC)O[C@@H]1C=C(C(=O)O)C[C@H](N)[C@H]1NC(C)=O [OSELTAMIVIR CARBOXYLATE] | 0.82 µM |  | 0.037 µM | > 200 µM | 0.17 µM
CCC(CC)O[C@@H]1C=C(C(=O)N[C@@H](C(=O)O)C(C)C)C[C@H](NCc2ccc(N3CCCC3)cc2)[C@H]1NC(C)=O |  | 2.41 µM |  |  | 
CCC(CC)O[C@@H]1C=C(C(=O)NCc2ccc(C(=O)O)cc2)C[C@H](NCc2ccc(N3CCCC3)cc2)[C@H]1NC(C)=O |  | 4.7 µM |  |  | 
CCC(CC)O[C@@H]1C=C(C(=O)NCc2ccc(C(=O)O)cc2)C[C@H](NCc2ccc(N(CC)CC)cc2)[C@H]1NC(C)=O |  | 13.3 µM |  |  | 
CCC(CC)O[C@@H]1C=C(C(=O)NCc2ccc(C(=O)O)cc2)C[C@H](NCc2ccc(Sc3ccccc3)cc2)[C@H]1NC(C)=O |  | > 100 µM |  |  | 
CCC(CC)O[C@@H]1C=C(C(=O)N[C@@H](C(=O)O)C(C)C)C[C@H](NCc2ccc(Sc3ccccc3)cc2)[C@H]1NC(C)=O |  | > 100 µM | > 100 µM |  | 
CCC(CC)O[C@@H]1C=C(C(=O)NCc2ccc(F)cc2)C[C@H](NCc2ccc(N3CCCC3)cc2)[C@H]1NC(C)=O |  | 48.4 µM |  |  | 
